{"source": "ChEMBL document CHEMBL2086239", "about": "“Synthesis and biological evaluation of combretastatin-amidobenzothiazole conjugates as potential anticancer agents” (Eur J Med Chem, 2012)", "format_in_all_cases": "functional", "key": {"[1]": {"system": "COLO 205", "experiment": "Cytotoxicity against human COLO205 cells after 48 hrs assessed as inhibition of cell growth at 10 uM after 48 hrs by SRB assay relative to control", "settings": "COLO 205, 48 h, read-out: GI", "method_in_brief": "(§1)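 SRB protein assay in DMEM with 10% FBS at 37 °C, 5% CO2, 100% relative humidity. Cells seeded in 96-well plates, incubated 24 h, then exposed to drug at 10 µM for 48 h and processed per standard protocol. Absorbance read at 560 nm; growth percentage calculated for test wells relative to control wells.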"}, "[2]": {"system": "THP-1", "experiment": "Cytotoxicity against human THP1 cells after 48 hrs assessed as inhibition of cell growth at 10 uM after 48 hrs by SRB assay relative to control", "settings": "THP-1, 48 h, read-out: GI", "method_in_brief": "as §1"}, "[3]": {"system": "MCF7", "experiment": "Cytotoxicity against human MCF7 cells after 48 hrs assessed as inhibition of cell growth at 10 uM after 48 hrs by SRB assay relative to control", "settings": "MCF7, 48 h, read-out: GI", "method_in_brief": "as §1"}, "[4]": {"system": "HEp-2", "experiment": "Cytotoxicity against human Hep2 cells after 48 hrs assessed as inhibition of cell growth at 10 uM after 48 hrs by SRB assay relative to control", "settings": "HEp-2, 48 h, read-out: GI", "method_in_brief": "as §1"}, "[5]": {"system": "PC-3", "experiment": "Cytotoxicity against human PC3 cells after 48 hrs assessed as inhibition of cell growth at 10 uM after 48 hrs by SRB assay relative to control", "settings": "PC-3, 48 h, read-out: GI", "method_in_brief": "as §1"}, "[6]": {"system": "MOLT-4", "experiment": "Growth inhibition of human MOLT4 cells after 48 hrs by SRB assay", "settings": "MOLT-4, 48 h", "method_in_brief": "(§2)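 NCI 60-cell-line screen: after preliminary screening, tested at five dose concentrations on 59 human tumour lines covering leukemia, lung, colon, CNS, melanoma, ovarian, renal, prostate and breast.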"}, "[7]": {"system": "SR", "experiment": "Growth inhibition of human SR cells after 48 hrs by SRB assay", "method_in_brief": "(§3)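 NCI 60-cell-line panel, five-dose testing after preliminary screen; sulforhodamine B protein assay in DMEM with 10% FBS, 37 °C, 5% CO2, 100% humidity. Cells seeded and incubated 24 h before compound addition, then exposed 48 h. Absorbance read at 560 nm; growth percentage relative to control wells; GI50 taken as concentration giving 50% growth inhibition.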"}, "[8]": {"system": "A549", "experiment": "Growth inhibition of human A549 cells after 48 hrs by SRB assay", "settings": "A549, 48 h", "method_in_brief": "as §2"}, "[9]": {"system": "NCI-H23", "experiment": "Growth inhibition of human NCI-H23 cells after 48 hrs by SRB assay", "settings": "NCI-H23, 48 h", "method_in_brief": "as §2"}, "[10]": {"system": "NCI-H460", "experiment": "Growth inhibition of human NCI-H460 cells after 48 hrs by SRB assay", "settings": "NCI-H460, 48 h", "method_in_brief": "as §2"}, "[11]": {"system": "NCI-H522", "experiment": "Growth inhibition of human NCI-H522 cells after 48 hrs by SRB assay", "settings": "NCI-H522, 48 h", "method_in_brief": "as §2"}, "[12]": {"system": "HCC 2998", "experiment": "Growth inhibition of human HCC2998 cells after 48 hrs by SRB assay", "settings": "HCC 2998, 48 h", "method_in_brief": "as §2"}, "[13]": {"system": "HCT-15", "experiment": "Growth inhibition of human HCT15 cells after 48 hrs by SRB assay", "settings": "HCT-15, 48 h", "method_in_brief": "as §2"}, "[14]": {"system": "HT-29", "experiment": "Growth inhibition of human HT-29 cells after 48 hrs by SRB assay", "method_in_brief": "as §2"}, "[15]": {"system": "KM12", "experiment": "Growth inhibition of human KM12 cells after 48 hrs by SRB assay", "settings": "KM12, 48 h", "method_in_brief": "as §2"}, "[16]": {"system": "SNB-19", "experiment": "Growth inhibition of human SNB19 cells after 48 hrs by SRB assay", "settings": "SNB-19, 48 h", "method_in_brief": "as §3"}, "[17]": {"system": "SNB-75", "experiment": "Growth inhibition of human SNB75 cells after 48 hrs by SRB assay", "settings": "SNB-75, 48 h", "method_in_brief": "as §3"}, "[18]": {"system": "U-251", "experiment": "Growth inhibition of human U251cells after 48 hrs by SRB assay", "settings": "U-251, 48 h", "method_in_brief": "as §3"}, "[19]": {"system": "LOX IMVI", "experiment": "Growth inhibition of human LOXIMVI cells after 48 hrs by SRB assay", "method_in_brief": "as §2"}, "[20]": {"system": "M14", "experiment": "Growth inhibition of human M14 cells after 48 hrs by SRB assay", "settings": "M14, 48 h", "method_in_brief": "as §2"}, "[21]": {"system": "MDA-MB-435", "experiment": "Growth inhibition of human MDA-MB-435 cells after 48 hrs by SRB assay", "settings": "MDA-MB-435, 48 h", "method_in_brief": "as §2"}, "[22]": {"system": "SK-MEL-2", "experiment": "Growth inhibition of human SK-MEL-2 cells after 48 hrs by SRB assay", "settings": "SK-MEL-2, 48 h", "method_in_brief": "as §3"}, "[23]": {"system": "SK-MEL-28", "experiment": "Growth inhibition of human SK-MEL-28 cells after 48 hrs by SRB assay", "settings": "SK-MEL-28, 48 h", "method_in_brief": "as §3"}, "[24]": {"system": "SK-MEL-5", "experiment": "Growth inhibition of human SK-MEL-5 cells after 48 hrs by SRB assay", "settings": "SK-MEL-5, 48 h", "method_in_brief": "as §3"}, "[25]": {"system": "UACC-257", "experiment": "Growth inhibition of human UACC257 cells after 48 hrs by SRB assay", "method_in_brief": "as §3"}, "[26]": {"system": "IGROV-1", "experiment": "Growth inhibition of human IGROV1 cells after 48 hrs by SRB assay", "settings": "IGROV-1, 48 h", "method_in_brief": "as §2"}, "[27]": {"system": "OVCAR-3", "experiment": "Growth inhibition of human OVCAR3 cells after 48 hrs by SRB assay", "settings": "OVCAR-3, 48 h", "method_in_brief": "as §2"}, "[28]": {"system": "OVCAR-5", "experiment": "Growth inhibition of human OVCAR5 cells after 48 hrs by SRB assay", "settings": "OVCAR-5, 48 h", "method_in_brief": "as §2"}, "[29]": {"system": "NCI/ADR-RES", "experiment": "Growth inhibition of human NCI/ADR-RES cells after 48 hrs by SRB assay", "method_in_brief": "as §2"}, "[30]": {"system": "786-0", "experiment": "Growth inhibition of human 786-0 cells after 48 hrs by SRB assay", "method_in_brief": "as §2"}, "[31]": {"system": "A498", "experiment": "Growth inhibition of human A498 cells after 48 hrs by SRB assay", "settings": "A498, 48 h", "method_in_brief": "as §2"}, "[32]": {"system": "ACHN", "experiment": "Growth inhibition of human ACHN cells after 48 hrs by SRB assay", "method_in_brief": "as §2"}, "[33]": {"system": "CAKI-1", "experiment": "Growth inhibition of human Caki1 cells after 48 hrs by SRB assay", "settings": "CAKI-1, 48 h", "method_in_brief": "as §2"}, "[34]": {"system": "RXF 393", "experiment": "Growth inhibition of human RXF393 cells after 48 hrs by SRB assay", "settings": "RXF 393, 48 h", "method_in_brief": "as §2"}, "[35]": {"system": "SN12C", "experiment": "Growth inhibition of human SN12C cells after 48 hrs by SRB assay", "method_in_brief": "as §3"}, "[36]": {"system": "TK-10", "experiment": "Growth inhibition of human TK10 cells after 48 hrs by SRB assay", "settings": "TK-10, 48 h", "method_in_brief": "as §3"}, "[37]": {"system": "UO-31", "experiment": "Growth inhibition of human UO31 cells after 48 hrs by SRB assay", "settings": "UO-31, 48 h", "method_in_brief": "as §3"}, "[38]": {"system": "MCF7", "experiment": "Growth inhibition of human MCF7 cells after 48 hrs by SRB assay", "settings": "MCF7, 48 h", "method_in_brief": "as §2"}, "[39]": {"system": "Hs-578T", "experiment": "Growth inhibition of human Hs578T cells after 48 hrs by SRB assay", "method_in_brief": "as §2"}, "[40]": {"system": "MDA-MB-468", "experiment": "Growth inhibition of human MDA-MB-468 cells after 48 hrs by SRB assay", "settings": "MDA-MB-468, 48 h", "method_in_brief": "as §2"}, "[41]": {"system": "MCF7", "experiment": "Cell cycle arrest in human MCF7 cells assessed as accumulation at S phase at 4 uM after 24 hrs by FACS analysis (reference value: 6.79%)"}, "[42]": {"system": "SW-620", "experiment": "Growth inhibition of human SW620 cells after 48 hrs by SRB assay", "settings": "SW-620, 48 h", "method_in_brief": "as §3"}}, "note": "Active and inactive are the calls of the source. No cut-off for these calls is given here.", "data": [{"smiles": "COc1ccc(/C=C\\c2cc(OC)c(OC)c(OC)c2)cc1OCC(=O)Nc1nc2ccc(OC(F)(F)F)cc2s1", "values": [{"measurement": "inhibition of growth at 10 µM", "setting": "[1]", "result": 41, "unit": "%"}, {"measurement": "inhibition of growth at 10 µM", "setting": "[2]", "result": 66, "unit": "%"}, {"measurement": "inhibition of growth at 10 µM", "setting": "[3]", "result": 59, "unit": "%"}, {"measurement": "inhibition of growth at 10 µM", "setting": "[4]", "result": 78, "unit": "%"}, {"measurement": "inhibition of growth at 10 µM", "setting": "[5]", "result": 34, "unit": "%"}, {"measurement": "GI50", "setting": "[6]", "result": 4.21, "unit": "µM"}, {"measurement": "GI50", "setting": "[7]", "result": 3.55, "unit": "µM"}, {"measurement": "GI50", "setting": "[8]", "result": 6, "unit": "µM"}, {"measurement": "GI50", "setting": "[9]", "result": 4.39, "unit": "µM"}, {"measurement": "GI50", "setting": "[10]", "result": 4.11, "unit": "µM"}, {"measurement": "GI50", "setting": "[11]", "result": 3.16, "unit": "µM"}, {"measurement": "GI50", "setting": "[12]", "result": 17.1, "unit": "µM"}, {"measurement": "GI50", "setting": "[13]", "result": 3.23, "unit": "µM"}, {"measurement": "GI50", "setting": "[14]", "result": "inactive"}, {"measurement": "GI50", "setting": "[15]", "result": 4.48, "unit": "µM"}, {"measurement": "GI50", "setting": "[16]", "result": 7.08, "unit": "µM"}, {"measurement": "GI50", "setting": "[17]", "result": 1.56, "unit": "µM"}, {"measurement": "GI50", "setting": "[18]", "result": 3.37, "unit": "µM"}, {"measurement": "GI50", "setting": "[19]", "result": 4.77, "unit": "µM"}, {"measurement": "GI50", "setting": "[20]", "result": 4.36, "unit": "µM"}, {"measurement": "GI50", "setting": "[21]", "result": 1.93, "unit": "µM"}, {"measurement": "GI50", "setting": "[22]", "result": 3.29, "unit": "µM"}, {"measurement": "GI50", "setting": "[23]", "result": 4.57, "unit": "µM"}, {"measurement": "GI50", "setting": "[24]", "result": 3.26, "unit": "µM"}, {"measurement": "GI50", "setting": "[25]", "result": "inactive"}, {"measurement": "GI50", "setting": "[26]", "result": 5.64, "unit": "µM"}, {"measurement": "GI50", "setting": "[27]", "result": 3.37, "unit": "µM"}, {"measurement": "GI50", "setting": "[28]", "result": 3.12, "unit": "µM"}, {"measurement": "GI50", "setting": "[29]", "result": 2.7, "unit": "µM"}, {"measurement": "GI50", "setting": "[30]", "result": "inactive"}, {"measurement": "GI50", "setting": "[31]", "result": 3.61, "unit": "µM"}, {"measurement": "GI50", "setting": "[32]", "result": 8.31, "unit": "µM"}, {"measurement": "GI50", "setting": "[33]", "result": 4.6, "unit": "µM"}, {"measurement": "GI50", "setting": "[34]", "result": 2.65, "unit": "µM"}, {"measurement": "GI50", "setting": "[35]", "result": 6.42, "unit": "µM"}, {"measurement": "GI50", "setting": "[36]", "result": 18.6, "unit": "µM"}, {"measurement": "GI50", "setting": "[37]", "result": 4.37, "unit": "µM"}, {"measurement": "GI50", "setting": "[38]", "result": 2.89, "unit": "µM"}, {"measurement": "GI50", "setting": "[39]", "result": 4.33, "unit": "µM"}, {"measurement": "GI50", "setting": "[40]", "result": 2.3, "unit": "µM"}, {"measurement": "Activity", "setting": "[41]", "result": 7.51, "unit": "%"}, {"measurement": "GI50", "setting": "[42]", "result": 5.65, "unit": "µM"}]}]}
